# Experimental data published in ChEMBL document CHEMBL1629564, “Mechanisms accounting for fluoroquinolone resistance in Escherichia coli clinical isolates” (2009).
# Legend:
# Escherichia coli [1] = experiment: Antimicrobial activity against Escherichia coli […] harboring gyrA L83, N87, parC I80, K84 and parE D460 mutant gene by agar dilution method; type: functional, K-12
# Method in brief: (§1)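 Clinical E. coli isolates, with topoisomerase QRDR genotype (gyrA, gyrB, parC, parE) found by PCR sequencing. MICs for ciprofloxacin, gatifloxacin, levofloxacin and norfloxacin were measured by CLSI agar dilution using a modified dilution scheme. Where the agar dilution MIC was <1 μg/ml, the value came from at least two Etest measurements.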
# Escherichia coli [2] = experiment: Antimicrobial activity against Escherichia coli K-12 harboring gyrA L83, Y87 and parC K84 mutant gene by agar dilution method; type: functional
# Escherichia coli [3] = experiment: Antimicrobial activity against Escherichia coli K-12 harboring gyrA L83, Y87 and parC I80, G84 mutant gene by agar dilution method; type: functional
# Escherichia coli [4] = experiment: Antimicrobial activity against Escherichia coli harboring gyrA L83, Y87, parC I80, G84 and parE A458 mutant gene by agar dilution method
# Escherichia coli [5] = experiment: Antimicrobial activity against Escherichia coli K-12 harboring gyrA A83 mutant gene by agar dilution method; type: functional
# Escherichia coli [6] = experiment: Antimicrobial activity against Escherichia coli K-12 harboring by agar dilution method; type: functional
# Escherichia coli [7] = experiment: Antimicrobial activity against Escherichia coli K-12 harboring gyrA L83, N87 mutant gene by agar dilution method; type: functional
# Escherichia coli [8] = experiment: Antimicrobial activity against Escherichia coli K-12 harboring gyrA L83, N87 and parC K84 mutant gene by agar dilution method; type: functional
# Escherichia coli [9] = experiment: Antimicrobial activity against Escherichia coli K-12 harboring gyrA L83, N87 and parC I80 mutant gene by agar dilution method; type: functional
# Escherichia coli [10] = experiment: Antimicrobial activity against Escherichia coli […] harboring gyrA L83, N87, parC I80 and parE M464 mutant gene by agar dilution method; type: functional, K-12; method in brief: as §1
# Escherichia coli [11] = experiment: Antimicrobial activity against […] harboring gyrA L83, N87, parC I80 and parE […] mutant gene by agar dilution method; type: functional, K-12; method in brief: as §1
# Escherichia coli [12] = experiment: Antimicrobial activity against Escherichia coli K-12 harboring gyrA L83, N87 and parC I80, G84 mutant gene by agar dilution method; type: functional
# Escherichia coli [13] = experiment: Antimicrobial activity against […] harboring gyrA L83, N87, gyrB T471 and parC I80, G84 mutant gene by agar dilution method; type: functional, K-12; method in brief: as §1
# Escherichia coli [14] = experiment: Antimicrobial activity against Escherichia coli K-12 harboring gyrA L83, Y87 mutant gene by agar dilution method; type: functional
# Escherichia coli [15] = experiment: Antimicrobial activity against Escherichia coli K-12 harboring gyrA L83, Y87 and parC I80 mutant gene by agar dilution method; type: functional
# Escherichia coli [16] = experiment: Antimicrobial activity against Escherichia coli […] harboring gyrA L83, Y87, parC I80 and parE A458 mutant gene by agar dilution method; type: functional, K-12; method in brief: as §1
Structure (SMILES),MIC (Escherichia coli [1]),MIC (Escherichia coli [2]),MIC (Escherichia coli [3]),MIC (Escherichia coli [4]),MIC (Escherichia coli [5]),MIC (Escherichia coli [6]),MIC (Escherichia coli [7]),MIC (Escherichia coli [8]),MIC (Escherichia coli [9]),MIC (Escherichia coli [10]),MIC (Escherichia coli [11]),MIC (Escherichia coli [12]),MIC (Escherichia coli [13]),MIC (Escherichia coli [14]),MIC (Escherichia coli [15]),MIC (Escherichia coli [16])
O=C(O)c1cn(C2CC2)c2cc(N3CCNCC3)c(F)cc2c1=O [CIPROFLOXACIN],200 µg/mL,500 µg/mL,40 µg/mL,300 µg/mL,,,,,,,,,,,,
COc1c(N2CCNC(C)C2)c(F)cc2c(=O)c(C(=O)O)cn(C3CC3)c12 (stereo unspecified) [GATIFLOXACIN],20 µg/mL,30 µg/mL,10 µg/mL,30 µg/mL,0.094 µg/mL,0.007 µg/mL,10 µg/mL,30 µg/mL,10 µg/mL,20 µg/mL,10 µg/mL,10 µg/mL,20 µg/mL,0.5 µg/mL,10 µg/mL,20 µg/mL
C[C@H]1COc2c(N3CCN(C)CC3)c(F)cc3c(=O)c(C(=O)O)cn1c23.C[C@H]1COc2c(N3CCN(C)CC3)c(F)cc3c(=O)c(C(=O)O)cn1c23.O [LEVOFLOXACIN],50 µg/mL,50 µg/mL,50 µg/mL,200 µg/mL,0.168 µg/mL,,10 µg/mL,50 µg/mL,8 µg/mL,50 µg/mL,20 µg/mL,50 µg/mL,30 µg/mL,2 µg/mL,10 µg/mL,50 µg/mL
CCn1cc(C(=O)O)c(=O)c2cc(F)c(N3CCNCC3)cc21 [NORFLOXACIN],400 µg/mL,1000 µg/mL,100 µg/mL,1000 µg/mL,0.194 µg/mL,0.023 µg/mL,10 µg/mL,200 µg/mL,10 µg/mL,400 µg/mL,50 µg/mL,200 µg/mL,200 µg/mL,8 µg/mL,50 µg/mL,300 µg/mL
